Data: ChEMBL document CHEMBL4689842, “EUbOPEN Chemogenomics Library wave 1” (2021)
“And” between values parts separate entries of the source, which are not always exact repeats. Identical values can stand only once.

Legend:
Type in all cases: toxicity, cell-based
U2OS [1] = experiment: Incucyte cell viability with U2OS; conditions: human, 10 µM, compound concentration 10 uM; note: filed as whole numbers so only -1 and 0 and 1 occur
Fibroblast [2] = experiment: Incucyte cell viability with human fibroblast; conditions: 10 µM, compound concentration 10 uM; note: filed as whole numbers so only -1 and 0 and 1 occur
Fibroblast [3] = experiment: Multiplex assay against human fibroblast; conditions: 10 µM, compound concentration 10 uM
Method in brief: (§1)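 At seeding, live cells were stained with Hoechst33342, BioTracker Green Microtubule Cytoskeleton Dye, MitoTracker Red and Annexin V Alexa Fluor 680. After compound addition they were imaged on a CQ1 microscope at 37°C and 5% CO2, and CellPathfinder machine-learning gating sorted them into Hoechst high-intensity objects or normal cells, with normal cells further split into healthy, pyknosed or fragmented nuclei and pyknosed cells into mitotic or apoptotic. Tubulin, mitochondrial-mass and membrane-permeability phenotypes are given as per cents of cells with healthy nuclei.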

HEK-293T [4] = experiment: Multiplex assay against HEK293T; conditions: human, 10 µM, compound concentration 10 uM; method in brief: as §1;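 for Population Tubulin-Different-Phenotype (%): share of the cells with healthy nuclei that show this phenotype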
HEK-293T [5] = experiment: Incucyte cell viability with HEK293T; conditions: human, 10 µM, compound concentration 10 uM; note: filed as whole numbers so only -1 and 0 and 1 occur
U2OS [6] = experiment: Multiplex assay against U2OS; conditions: human, 10 µM, compound concentration 10 uM; method in brief: as §1
[7] = 0 h, replicate number 1, timepoint 0 hours
[8] = 6 h, replicate number 1, timepoint 6 hours
[9] = 12 h, replicate number 1, timepoint 12 hours
[10] = 18 h, replicate number 1, timepoint 18 hours
[11] = 24 h, replicate number 1, timepoint 24 hours

O=C(O)c1ccc2c(c1)nc(Nc1cccc(Cl)c1)c1ccncc12 [SILMITASERTIB]
Growth Rate (U2OS [1]; [7]): 0
Growth Rate (U2OS [1]; 0 h, replicate number 2, timepoint 0 hours): 1
Growth Rate (U2OS [1]; [8]): 1
Growth Rate (U2OS [1]; 6 h, replicate number 2, timepoint 6 hours): 0
Growth Rate (U2OS [1]; [9]): 0
Growth Rate (U2OS [1]; [10]): 0
Growth Rate (U2OS [1]; [11]): 0
Growth Rate (Fibroblast [2]; [7]): 0
Growth Rate (Fibroblast [2]; [9]): 1
Growth Rate (Fibroblast [2]; [10]): 0
Growth Rate (Fibroblast [2]; 18 h, replicate number 2, timepoint 18 hours): 1
Growth Rate (Fibroblast [2]; [11]): 0
Growth Rate (Fibroblast [2]; 24 h, replicate number 2, timepoint 24 hours): 1
Population Apoptotic (%) (Fibroblast [3]; 12 h, replicate 1): 75% and 73%
Population Fragmented Nuclei (%) (Fibroblast [3]; 12 h, replicate 1): 29% and 31%
Population Healthy Nuclei (%) (Fibroblast [3]; 12 h, replicate 1): 56% and 60%
Population Hoechst High Intensity Objects (%) (Fibroblast [3]; 12 h, replicate 1): 20% and 12%
Population Membrane Permeable-Phenotype (%) (Fibroblast [3]; 12 h, replicate 1): 10% and 4%
Population Mitochondria Different-Phenotype (%) (Fibroblast [3]; 12 h, replicate 1): 2% and 3%
Population Mitotic Cells (%) (Fibroblast [3]; 12 h, replicate 1): 25% and 26%
Population Normal (%) (Fibroblast [3]; 12 h, replicate 1): 79% and 87%
Population Pyknosed Nuclei (%) (Fibroblast [3]; 12 h, replicate 1): 14% and 7%
Population Tubulin-Different-Phenotype (%) (Fibroblast [3]; 12 h, replicate 1): 6% and 4%
Total Cell Count (Fibroblast [3]; 12 h, replicate 1): 314 and 234
Population Apoptotic (%) (Fibroblast [3]; 12 h, replicate 2): 33% and 60%
Population Fragmented Nuclei (%) (Fibroblast [3]; 12 h, replicate 2): 60% and 64%
Population Healthy Nuclei (%) (Fibroblast [3]; 12 h, replicate 2): 33% and 25%
Population Hoechst High Intensity Objects (%) (Fibroblast [3]; 12 h, replicate 2): 30% and 32%
Population Membrane Permeable-Phenotype (%) (Fibroblast [3]; 12 h, replicate 2): 17% and 15%
Population Mitochondria Different-Phenotype (%) (Fibroblast [3]; 12 h, replicate 2): 11% and 7%
Population Mitotic Cells (%) (Fibroblast [3]; 12 h, replicate 2): 66% and 40%
Population Normal (%) (Fibroblast [3]; 12 h, replicate 2): 69% and 67%
Population Pyknosed Nuclei (%) (Fibroblast [3]; 12 h, replicate 2): 5% and 9%
Population Tubulin-Different-Phenotype (%) (Fibroblast [3]; 12 h, replicate 2): 29% and 23%
Total Cell Count (Fibroblast [3]; 12 h, replicate 2): 73 and 76
Population Apoptotic (%) (Fibroblast [3]; 24 h, replicate 1): 53%
Population Fragmented Nuclei (%) (Fibroblast [3]; 24 h, replicate 1): 32% and 26%
Population Healthy Nuclei (%) (Fibroblast [3]; 24 h, replicate 1): 53% and 60%
Population Hoechst High Intensity Objects (%) (Fibroblast [3]; 24 h, replicate 1): 19% and 17%
Population Membrane Permeable-Phenotype (%) (Fibroblast [3]; 24 h, replicate 1): 5%
Population Mitochondria Different-Phenotype (%) (Fibroblast [3]; 24 h, replicate 1): 2%
Population Mitotic Cells (%) (Fibroblast [3]; 24 h, replicate 1): 46%
Population Normal (%) (Fibroblast [3]; 24 h, replicate 1): 80% and 82%
Population Pyknosed Nuclei (%) (Fibroblast [3]; 24 h, replicate 1): 14% and 13%
Total Cell Count (Fibroblast [3]; 24 h, replicate 1): 314 and 235
Population Apoptotic (%) (Fibroblast [3]; 24 h, replicate 2): 66% and 50%
Population Fragmented Nuclei (%) (Fibroblast [3]; 24 h, replicate 2): 62%
Population Healthy Nuclei (%) (Fibroblast [3]; 24 h, replicate 2): 26% and 29%
Population Hoechst High Intensity Objects (%) (Fibroblast [3]; 24 h, replicate 2): 27% and 33%
Population Membrane Permeable-Phenotype (%) (Fibroblast [3]; 24 h, replicate 2): 14% and 6%
Population Mitotic Cells (%) (Fibroblast [3]; 24 h, replicate 2): 33% and 50%
Population Normal (%) (Fibroblast [3]; 24 h, replicate 2): 72% and 66%
Population Pyknosed Nuclei (%) (Fibroblast [3]; 24 h, replicate 2): 11% and 7%
Population Tubulin-Different-Phenotype (%) (Fibroblast [3]; 24 h, replicate 2): 21% and 31%
Total Cell Count (Fibroblast [3]; 24 h, replicate 2): 73 and 81
Population Apoptotic (%) (HEK-293T [4]; 12 h, replicate 1): 24% and 17%
Population Fragmented Nuclei (%) (HEK-293T [4]; 12 h, replicate 1): 14% and 17%
Population Healthy Nuclei (%) (HEK-293T [4]; 12 h, replicate 1): 67% and 65%
Population Hoechst High Intensity Objects (%) (HEK-293T [4]; 12 h, replicate 1): 10% and 15%
Population Membrane Permeable-Phenotype (%) (HEK-293T [4]; 12 h, replicate 1): 8% and 6%
Population Mitochondria Different-Phenotype (%) (HEK-293T [4]; 12 h, replicate 1): 5% and 4%
Population Mitotic Cells (%) (HEK-293T [4]; 12 h, replicate 1): 76% and 82%
Population Normal (%) (HEK-293T [4]; 12 h, replicate 1): 89% and 84%
Population Pyknosed Nuclei (%) (HEK-293T [4]; 12 h, replicate 1): 17%
Population Tubulin-Different-Phenotype (%) (HEK-293T [4]; 12 h, replicate 1): 7% and 6%
Total Cell Count (HEK-293T [4]; 12 h, replicate 1): 624 and 579
Population Apoptotic (%) (HEK-293T [4]; 12 h, replicate 2): 11% and 7%
Population Fragmented Nuclei (%) (HEK-293T [4]; 12 h, replicate 2): 8% and 10%
Population Healthy Nuclei (%) (HEK-293T [4]; 12 h, replicate 2): 84% and 85%
Population Hoechst High Intensity Objects (%) (HEK-293T [4]; 12 h, replicate 2): 3% and 2%
Population Membrane Permeable-Phenotype (%) (HEK-293T [4]; 12 h, replicate 2): 4% and 1%
Population Mitochondria Different-Phenotype (%) (HEK-293T [4]; 12 h, replicate 2): 9%
Population Mitotic Cells (%) (HEK-293T [4]; 12 h, replicate 2): 88% and 92%
Population Normal (%) (HEK-293T [4]; 12 h, replicate 2): 96% and 97%
Population Pyknosed Nuclei (%) (HEK-293T [4]; 12 h, replicate 2): 6% and 3%
Total Cell Count (HEK-293T [4]; 12 h, replicate 2): 1391 and 1841
Population Apoptotic (%) (HEK-293T [4]; 24 h, replicate 1): 28% and 16%
Population Fragmented Nuclei (%) (HEK-293T [4]; 24 h, replicate 1): 14%
Population Healthy Nuclei (%) (HEK-293T [4]; 24 h, replicate 1): 77% and 74%
Population Hoechst High Intensity Objects (%) (HEK-293T [4]; 24 h, replicate 1): 6% and 14%
Population Membrane Permeable-Phenotype (%) (HEK-293T [4]; 24 h, replicate 1): 10%
Population Mitochondria Different-Phenotype (%) (HEK-293T [4]; 24 h, replicate 1): 5% and 3%
Population Mitotic Cells (%) (HEK-293T [4]; 24 h, replicate 1): 71% and 84%
Population Normal (%) (HEK-293T [4]; 24 h, replicate 1): 93% and 85%
Population Pyknosed Nuclei (%) (HEK-293T [4]; 24 h, replicate 1): 8% and 9%
Population Tubulin-Different-Phenotype (%) (HEK-293T [4]; 24 h, replicate 1): 5% and 15%
Total Cell Count (HEK-293T [4]; 24 h, replicate 1): 718 and 592
Population Apoptotic (%) (HEK-293T [4]; 24 h, replicate 2): 9% and 4%
Population Fragmented Nuclei (%) (HEK-293T [4]; 24 h, replicate 2): 15% and 30%
Population Healthy Nuclei (%) (HEK-293T [4]; 24 h, replicate 2): 79% and 67%
Population Hoechst High Intensity Objects (%) (HEK-293T [4]; 24 h, replicate 2): 7% and 4%
Population Membrane Permeable-Phenotype (%) (HEK-293T [4]; 24 h, replicate 2): 9% and 4%
Population Mitochondria Different-Phenotype (%) (HEK-293T [4]; 24 h, replicate 2): 6% and 0%
Population Mitotic Cells (%) (HEK-293T [4]; 24 h, replicate 2): 90% and 95%
Population Normal (%) (HEK-293T [4]; 24 h, replicate 2): 92% and 95%
Population Pyknosed Nuclei (%) (HEK-293T [4]; 24 h, replicate 2): 4% and 1%
Total Cell Count (HEK-293T [4]; 24 h, replicate 2): 1562 and 3163
Growth Rate (HEK-293T [5]; [7]): 0
Growth Rate (HEK-293T [5]; [8]): 0
Growth Rate (HEK-293T [5]; [9]): 0
Growth Rate (HEK-293T [5]; [10]): 0
Growth Rate (HEK-293T [5]; [11]): 0
Population Apoptotic (%) (U2OS [6]; 12 h, replicate 1): 50% and 36%
Population Fragmented Nuclei (%) (U2OS [6]; 12 h, replicate 1): 5%
Population Healthy Nuclei (%) (U2OS [6]; 12 h, replicate 1): 87% and 85%
Population Hoechst High Intensity Objects (%) (U2OS [6]; 12 h, replicate 1): 4%
Population Membrane Permeable-Phenotype (%) (U2OS [6]; 12 h, replicate 1): 11% and 8%
Population Mitotic Cells (%) (U2OS [6]; 12 h, replicate 1): 50% and 63%
Population Normal (%) (U2OS [6]; 12 h, replicate 1): 95%
Population Pyknosed Nuclei (%) (U2OS [6]; 12 h, replicate 1): 7%
Population Tubulin-Different-Phenotype (%) (U2OS [6]; 12 h, replicate 1): 19% and 32%
Total Cell Count (U2OS [6]; 12 h, replicate 1): 163 and 151
Population Apoptotic (%) (U2OS [6]; 12 h, replicate 2): 33%
Population Fragmented Nuclei (%) (U2OS [6]; 12 h, replicate 2): 6% and 8%
Population Healthy Nuclei (%) (U2OS [6]; 12 h, replicate 2): 90%
Population Hoechst High Intensity Objects (%) (U2OS [6]; 12 h, replicate 2): 6% and 13%
Population Membrane Permeable-Phenotype (%) (U2OS [6]; 12 h, replicate 2): 10% and 4%
Population Mitochondria Different-Phenotype (%) (U2OS [6]; 12 h, replicate 2): 27% and 26%
Population Mitotic Cells (%) (U2OS [6]; 12 h, replicate 2): 66%
Population Normal (%) (U2OS [6]; 12 h, replicate 2): 93% and 86%
Population Pyknosed Nuclei (%) (U2OS [6]; 12 h, replicate 2): 2% and 4%
Population Tubulin-Different-Phenotype (%) (U2OS [6]; 12 h, replicate 2): 31% and 18%
Total Cell Count (U2OS [6]; 12 h, replicate 2): 140 and 110
Population Apoptotic (%) (U2OS [6]; 24 h, replicate 1): 23% and 50%
Population Fragmented Nuclei (%) (U2OS [6]; 24 h, replicate 1): 9% and 4%
Population Healthy Nuclei (%) (U2OS [6]; 24 h, replicate 1): 82% and 91%
Population Hoechst High Intensity Objects (%) (U2OS [6]; 24 h, replicate 1): 1% and 3%
Population Membrane Permeable-Phenotype (%) (U2OS [6]; 24 h, replicate 1): 14% and 6%
Population Mitochondria Different-Phenotype (%) (U2OS [6]; 24 h, replicate 1): 20% and 35%
Population Mitotic Cells (%) (U2OS [6]; 24 h, replicate 1): 76% and 50%
Population Normal (%) (U2OS [6]; 24 h, replicate 1): 98% and 96%
Population Pyknosed Nuclei (%) (U2OS [6]; 24 h, replicate 1): 8% and 4%
Population Tubulin-Different-Phenotype (%) (U2OS [6]; 24 h, replicate 1): 33% and 35%
Total Cell Count (U2OS [6]; 24 h, replicate 1): 208 and 206
Population Apoptotic (%) (U2OS [6]; 24 h, replicate 2): 25% and 11%
Population Fragmented Nuclei (%) (U2OS [6]; 24 h, replicate 2): 8%
Population Healthy Nuclei (%) (U2OS [6]; 24 h, replicate 2): 83% and 76%
Population Hoechst High Intensity Objects (%) (U2OS [6]; 24 h, replicate 2): 4%
Population Membrane Permeable-Phenotype (%) (U2OS [6]; 24 h, replicate 2): 10% and 5%
Population Mitochondria Different-Phenotype (%) (U2OS [6]; 24 h, replicate 2): 41%
Population Mitotic Cells (%) (U2OS [6]; 24 h, replicate 2): 75% and 88%
Population Normal (%) (U2OS [6]; 24 h, replicate 2): 95%
Population Pyknosed Nuclei (%) (U2OS [6]; 24 h, replicate 2): 7% and 14%
Population Tubulin-Different-Phenotype (%) (U2OS [6]; 24 h, replicate 2): 31% and 30%
Total Cell Count (U2OS [6]; 24 h, replicate 2): 168 and 127
